Assay outcomes deposited in PubChem by Sanford-Burnham Center for Chemical Genomics.
Apaf-1 act = human Apaf-1 activation | Apaf-1 apoptosome caspase-3 activation, DEVD-Rh110 fluorescence; active compounds read low | activity change, negative = activation, % at 20 µM | actives 0.31% (n = 330,000) | AID 489031 | O14727;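 active means activity change at or below -40% at 20 µM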
Target sequence (O14727 whole entry, looked up): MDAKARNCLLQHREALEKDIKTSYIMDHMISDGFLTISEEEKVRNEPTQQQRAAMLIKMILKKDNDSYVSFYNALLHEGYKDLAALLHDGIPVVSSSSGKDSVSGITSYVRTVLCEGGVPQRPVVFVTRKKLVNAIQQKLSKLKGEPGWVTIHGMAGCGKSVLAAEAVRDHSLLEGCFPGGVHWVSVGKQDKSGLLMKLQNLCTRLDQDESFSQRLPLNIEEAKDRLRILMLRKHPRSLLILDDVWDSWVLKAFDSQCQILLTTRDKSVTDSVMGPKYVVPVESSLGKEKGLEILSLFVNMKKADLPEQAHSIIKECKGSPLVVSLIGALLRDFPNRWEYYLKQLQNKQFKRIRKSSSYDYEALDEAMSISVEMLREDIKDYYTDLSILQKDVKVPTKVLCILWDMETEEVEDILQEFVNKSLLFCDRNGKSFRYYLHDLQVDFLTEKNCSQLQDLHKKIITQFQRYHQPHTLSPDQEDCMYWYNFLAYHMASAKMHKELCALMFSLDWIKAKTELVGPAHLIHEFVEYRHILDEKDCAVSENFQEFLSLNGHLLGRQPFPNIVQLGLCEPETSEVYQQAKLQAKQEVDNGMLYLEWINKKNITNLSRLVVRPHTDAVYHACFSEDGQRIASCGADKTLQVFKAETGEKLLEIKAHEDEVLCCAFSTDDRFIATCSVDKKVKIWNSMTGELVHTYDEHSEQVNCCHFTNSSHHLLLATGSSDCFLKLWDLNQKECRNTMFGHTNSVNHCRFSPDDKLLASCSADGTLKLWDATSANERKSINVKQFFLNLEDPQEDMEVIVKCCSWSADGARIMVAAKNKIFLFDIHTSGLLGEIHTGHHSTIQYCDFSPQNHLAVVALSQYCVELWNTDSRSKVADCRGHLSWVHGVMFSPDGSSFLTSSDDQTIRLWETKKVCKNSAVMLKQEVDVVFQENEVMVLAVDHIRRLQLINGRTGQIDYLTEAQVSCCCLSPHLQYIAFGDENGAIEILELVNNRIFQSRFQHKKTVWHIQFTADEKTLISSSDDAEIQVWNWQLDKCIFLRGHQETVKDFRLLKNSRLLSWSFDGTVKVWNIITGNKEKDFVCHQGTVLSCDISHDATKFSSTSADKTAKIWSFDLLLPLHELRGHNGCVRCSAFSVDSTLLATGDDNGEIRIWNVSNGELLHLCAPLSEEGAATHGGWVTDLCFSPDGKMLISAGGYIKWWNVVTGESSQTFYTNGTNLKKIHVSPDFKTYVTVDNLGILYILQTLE
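Material: reconstituted apoptosome of Apaf-1, cytochrome c, caspase-9, procaspase-3; times: 30 min preincubation, 50 min reaction, room temperature; measured by: fluorescence, 540 nm emission, 480 nm excitation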
Rh110 act interf = counter-screen for Apaf-1 activators: fluorescence interference. shares compounds with Apaf-1 act. Rh110 fluorescence interference, quenched caspase reaction, Ex480/Em540. fluorescence interference (activity change), % at 20 µM, hits read low. 980 tested, under 10 active. AID 504616;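 active means mean activity change at or below -40% when tested at 20 µM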
Apaf-1 act conf = Apaf-1 (human) activation, single-dose confirmed. shares compounds with Apaf-1 act. reconstituted apoptosome caspase-3 activity, DEVD-Rh110 fluorescence; active compounds read low. activity change, negative = activation, % at 20 µM. actives 5% (n = 980). AID 504617;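 active means mean activity change at or below -40%, meaning activation of 40% or more, at 20 µM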
Numbers without * were called inactive. Not all results are given here.

`Cc1ccc(C[n+]2c(-c3ccc(C)cc3)cc(-c3ccc(C)cc3)cc2-c2ccc(C)cc2)cc1` gave Apaf-1 act 79.
`Nc1c(C(=O)NC2CCCC2)c2nc3ccccc3nc2n1CC1CCCO1` (stereo unspecified) gave Apaf-1 act 94.
O=[N+]([O-])c1ccc(NCCCN2CCOCC2)c2ncccc12 was read as Apaf-1 act 40.
`COc1ccc(Cn2c(N)c(C(=O)NCc3ccco3)c3nc4ccccc4nc32)cc1` gave Apaf-1 act 67.
O=C1C=Cc2ccccc2C1=O was read as Apaf-1 act 62.
For CCCCn1c(NC(=O)c2ccc(Br)o2)c(C(=O)OCC)c2nc3ccccc3nc21 the results were Apaf-1 act 79.
Screening COc1ccc(C(=O)Cn2c(NCCCl)nc3ccccc32)cc1 returned Apaf-1 act -331*, Rh110 act interf 2 and Apaf-1 act conf 12.
Screening CC(C)CCNC(=O)c1c(N)n(CC2CCCO2)c2nc3ccccc3nc12 (stereo unspecified) returned Apaf-1 act 91.
N#Cc1ccc(/C=C/C(=O)O)cc1 was read as Apaf-1 act -499*, Rh110 act interf 9 and Apaf-1 act conf 9.
Screening CCC(COC(=O)c1cc(OC)c(OC)c(OC)c1)(c1ccccc1)N(C)C (stereo unspecified) returned Apaf-1 act 12.
`N=c1n(CCO)c2ccccc2n1Cc1ccccc1` gave Apaf-1 act -113*, Rh110 act interf 8 and Apaf-1 act conf 11.
Screening Nc1c(C(=O)NCc2ccco2)c2nc3ccccc3nc2n1Cc1ccc(F)cc1 returned Apaf-1 act 89.
Screening CN[C@H]1C[C@H]2O[C@@](C)([C@H]1OC)n1c3ccccc3c3c4c(c5c6ccccc6n2c5c31)C(=O)NC4 returned Apaf-1 act 51.
For CCCCCn1c(N)c(C(=O)NCc2cccs2)c2nc3ccccc3nc21 the results were Apaf-1 act 70.
For C[C@]12CC[C@H](OS(=O)(=O)O)CC1=CC[C@@H]1[C@@H]2CC[C@]2(C)C(=O)CC[C@@H]12 the results were Apaf-1 act 5.
CCCCNC(=O)c1c(N)n(Cc2ccc3c(c2)OCO3)c2nc3ccccc3nc12 was read as Apaf-1 act 95.
`CNCCc1nc(N)n[nH]1` gave Apaf-1 act -74*, Rh110 act interf 4 and Apaf-1 act conf 12.
`O=S1(=O)N(CCN2CC=C(c3c[nH]c4cc(F)ccc34)CC2)c2cccc3c2N1CCC3` gave Apaf-1 act 51.
Screening c1ccc(CCCN2CCN(CCOC(c3ccccc3)c3ccccc3)CC2)cc1 returned Apaf-1 act 51.
`O=C1NC(=O)C(=Cc2ccc(Oc3ccc([N+](=O)[O-])cc3)cc2)C(=O)N1` gave Apaf-1 act 43.
For O=C(c1ccc2c(c1)ncn2-c1ccc(F)cc1F)N1CCC2(CC1)OCCO2 the results were Apaf-1 act -76*, Rh110 act interf 8 and Apaf-1 act conf 5.
`CCCNC(=O)c1c(N)n(CC2CCCO2)c2nc3ccccc3nc12` (stereo unspecified) gave Apaf-1 act 93.
COc1cc2c(cc1O)[C@@H]1Cc3ccc(OC)c(O)c3CN1CC2 was read as Apaf-1 act 93.
CCN1/C(=C\C=C\C2=[N+](CC)c3ccccc3C2(C)C)C(C)(C)c2ccccc21 was read as Apaf-1 act 56.
Screening COCCOC(=O)c1c(N)n(Cc2ccccc2)c2nc3ccccc3nc12 returned Apaf-1 act 83.
`Ic1ccccc1CN[C@@H]1C2CCN(CC2)[C@@H]1C(c1ccccc1)c1ccccc1` gave Apaf-1 act 50.
`CC(C)CCn1c(N)c(C(=O)OCC2CCCO2)c2nc3ccccc3nc21` (stereo unspecified) gave Apaf-1 act 41.
CC(Cc1ccccc1)NC(=O)NC(C)Cc1ccccc1 (stereo unspecified) was read as Apaf-1 act -182*, Rh110 act interf -8 and Apaf-1 act conf 5.
Screening O=[N+]([O-])c1ccc(NC2CCN(Cc3ccccc3)CC2)c2ccncc12 returned Apaf-1 act 74.
`NC(N)=N/N=C/c1cn(-c2ccccc2)nc1-c1cccs1` gave Apaf-1 act 41.
`Cc1ccc(-n2c(C)nc3ccccc3c2=O)c(C)c1` gave Apaf-1 act -76*, Rh110 act interf 8 and Apaf-1 act conf 9.
`Nc1cc2nc3ccccc3nc2cc1N` gave Apaf-1 act 62.
